These results are taken from ChEMBL document CHEMBL1150129, “Daucane phytoestrogens: a structure-activity study” (J Nat Prod, 2002).

Calls of active or inactive are those of the source. The rule behind the calls is not given here. Some results are limits rather than exact numbers.

Test [1] deals with T1, Estrogen receptor (Homo sapiens) (UniProt P03372).
T1 sequence (whole entry): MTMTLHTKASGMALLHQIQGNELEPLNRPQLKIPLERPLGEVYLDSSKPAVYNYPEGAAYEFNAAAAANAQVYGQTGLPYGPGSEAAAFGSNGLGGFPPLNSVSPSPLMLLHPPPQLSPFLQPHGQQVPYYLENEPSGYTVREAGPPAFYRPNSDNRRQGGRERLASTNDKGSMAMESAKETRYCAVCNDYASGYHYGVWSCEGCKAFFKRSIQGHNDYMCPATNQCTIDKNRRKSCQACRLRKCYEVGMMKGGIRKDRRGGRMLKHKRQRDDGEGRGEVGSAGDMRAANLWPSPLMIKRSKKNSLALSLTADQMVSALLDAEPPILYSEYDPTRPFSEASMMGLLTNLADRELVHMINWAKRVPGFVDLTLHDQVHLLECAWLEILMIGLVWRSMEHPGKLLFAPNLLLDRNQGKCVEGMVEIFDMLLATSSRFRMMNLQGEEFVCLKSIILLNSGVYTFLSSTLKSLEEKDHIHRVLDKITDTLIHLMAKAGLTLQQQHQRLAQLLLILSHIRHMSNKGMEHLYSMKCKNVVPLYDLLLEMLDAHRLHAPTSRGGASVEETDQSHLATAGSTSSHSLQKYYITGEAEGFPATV
The experiment in a line: Binding affinity to human ERalpha expressed in yeast relative to estradiol. Summed up: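 Yeast (Saccharomyces cerevisiae) estrogen screen expressing human ERα with estrogen-responsive sequences driving lac-Z. Compound aliquots dried into wells before assay. β-Galactosidase activity read as chlorophenol red β-D-galactopyranoside hydrolysis, absorbance 540 nm.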

For test [2], the target named is Estrogen receptor beta (Homo sapiens) (UniProt Q92731). The experiment in a line: Displacement of [2,4,6,7-3H]estradiol from human recombinant ERbeta receptor. Summed up: (§1)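 Recombinant human ERα or ERβ (1.5 nM) with 15 nM [3H]-17β-estradiol and diluted compounds in pH 7.5 Tris buffer with 10% glycerol, 2 mM DTT, 1 mg/mL BSA; overnight at 4 °C. Bound ligand captured on hydroxylapatite, washed thrice (ERα: Tris/KCl/EDTA/EGTA; ERβ: Tris only), ethanol-extracted, radioactivity counted.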

For test [3], the target named is T1, Estrogen receptor (Homo sapiens). The experiment in a line: Displacement of [2,4,6,7-3H]estradiol from human recombinant ERalpha receptor. Summed up: as §1

Estrogen receptor beta (Homo sapiens), sequence (Q92731 whole entry): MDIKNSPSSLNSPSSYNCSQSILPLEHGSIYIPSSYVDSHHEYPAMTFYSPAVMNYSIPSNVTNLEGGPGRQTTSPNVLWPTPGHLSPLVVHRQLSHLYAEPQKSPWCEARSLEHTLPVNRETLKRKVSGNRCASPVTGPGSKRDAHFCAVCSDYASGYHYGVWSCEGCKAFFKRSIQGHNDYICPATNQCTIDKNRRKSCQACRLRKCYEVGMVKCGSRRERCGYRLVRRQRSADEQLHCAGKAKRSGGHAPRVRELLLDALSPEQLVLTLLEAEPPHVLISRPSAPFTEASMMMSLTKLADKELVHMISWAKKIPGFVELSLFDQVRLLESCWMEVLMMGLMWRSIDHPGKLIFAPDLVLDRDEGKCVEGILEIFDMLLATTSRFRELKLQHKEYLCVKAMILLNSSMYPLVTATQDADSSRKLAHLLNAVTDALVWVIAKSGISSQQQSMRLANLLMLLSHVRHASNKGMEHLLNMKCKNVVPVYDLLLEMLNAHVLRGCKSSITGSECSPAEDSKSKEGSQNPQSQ

In the case of `CC1=CC[C@@]2(C)CC[C@@](O)(C(C)C)[C@@H]2[C@@H](OC(=O)CCc2ccc(O)c(O)c2)C1`, in test [1], the outcome was inactive. Still for that read-out and setting: for `CC1=CC[C@@]2(C)CC[C@@](O)(C(C)C)[C@@H]2[C@@H](OC(=O)/C=C/c2ccc(O)cc2)C1` the value was less than 0.0001%; for `CC1=CC[C@@]2(C)CC[C@@](O)(C(C)C)[C@@H]2[C@@H](OC(=O)CCc2ccc(O)cc2)C1`, less than 0.0001%; for `COc1cc(/C=C/C(=O)O[C@H]2CC(C)=CC[C@@]3(C)CC[C@@](O)(C(C)C)[C@H]23)cc(OC)c1O`, “inactive”. Still for that read-out and setting: for `CC1=CC[C@@]2(C)CC[C@@](O)(C(C)C)[C@@H]2[C@@H](OC(=O)c2ccccc2)C1` the value was “inactive”. For `COc1cc(CC(=O)O[C@H]2CC(C)=CC[C@@]3(C)CC[C@@](O)(C(C)C)[C@H]23)ccc1O`, the outcome in test [1] was inactive. The same measure, in the same setting: for `COc1cc(C(=O)O[C@H]2CC(C)=CC[C@@]3(C)CC[C@@](O)(C(C)C)[C@H]23)cc(OC)c1OC` the value was “inactive”. For `CC(=O)Oc1ccc(C(=O)O[C@H]2CC(C)=CC[C@@]3(C)CC[C@@](O)(C(C)C)[C@H]23)cc1`, the Activity is less than 1% in test [2], less than 1% in test [3] and 0.2% in test [1].

Take `COc1cc(/C=C/C(=O)O[C@H]2CC(C)=CC[C@@]3(C)CC[C@@](O)(C(C)C)[C@H]23)ccc1O`: the result in test [1] was inactive. Same read-out and setting: the figure for `COc1ccc(C(=O)O[C@H]2CC(C)=CC[C@@]3(C)CC[C@@](O)(C(C)C)[C@H]23)cc1` is less than 0.0001%. On the same count and under the same terms, the entry for `COc1cc(C(=O)O[C@H]2CC(C)=CC[C@@]3(C)CC[C@@](O)(C(C)C)[C@H]23)ccc1O` is “inactive”.

`CC1=CC[C@@]2(C)CC[C@@](O)(C(C)C)[C@@H]2[C@@H](OC(=O)c2ccc(O)c(O)c2)C1` came in with an Activity in test [1] of less than 0.1%. Regarding `CC1=CC[C@@]2(C)CC[C@@](O)(C(C)C)[C@@H]2[C@@H](OC(=O)Cc2ccc(O)cc2)C1`, in test [1], the Activity is less than 0.0001%. Same read-out and setting: the entry for `CC1=CC[C@@]2(C)CC[C@@](O)(C(C)C)[C@@H]2[C@@H](OC(=O)/C=C/c2ccc(O)c(O)c2)C1` is “inactive”.
